Data set [1] in a line: AUC (0 to t) in ICR mouse plasma at 50 mg/kg, po administered via gavage measured after 0.25 to 24 hrs by UPLC/MS analysis. In kind it is ADME, organism-based. Also noted: time lower 0.25 hr, dose 50 mg/kg, time upper 24 hr, route oral. In a few lines:
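Male ICR mice were dosed orally in 1% DMSO/0.5% HPMC vehicle. Plasma (and brain, where stated) concentrations gave Tmax, Cmax, T1/2, AUC0-t and AUC0-inf.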

The target of data set [2] is SWI/SNF-related matrix-associated actin-dependent regulator of chromatin subfamily A member 2 (Homo sapiens) (UniProt P51531). The data set can be described thus: Binding affinity to human partial length SMARCA2 (S1377 to Q1486 residues) expressed in Escherichia coli BL21 cells assessed as residual binding level at 1 uM measured after 1 hr by quantitative PCR based BROMOscan assay relative to control. In short, it runs like this:
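Bromodomain panel screen (32 bromodomains) run at 1 μM single concentration; primary binding reported as 'Percent Control', lower values meaning stronger interaction.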

Data set [3] can be described thus: Tmax in ICR mouse at 10 mg/kg, po administered via gavage measured after 0.25 to 24 hrs by UPLC/MS analysis. It counts as ADME, organism-based. The following applies: in vivo. In a few lines:
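Male ICR mice dosed orally (3, 10 or 100 mg/kg, per line) in 1% DMSO/0.5% HPMC vehicle; plasma drug levels measured.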

A short description of data set [4]: Half life in ICR mouse at 10 mg/kg, po administered via gavage measured after 0.25 to 24 hrs by UPLC/MS analysis. Conditions: in vivo. In kind it is ADME, organism-based. In short, it runs like this: (§1)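 Male ICR mice dosed orally in 1% DMSO/0.5% HPMC vehicle; plasma or brain drug levels used to derive Tmax, Cmax, AUC0-t, AUC0-inf and T1/2.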
Data set [5] addresses Bromodomain adjacent to zinc finger domain protein 2A (Homo sapiens) (UniProt Q9UIF9). The data set can be described thus: Binding affinity to human partial length BAZ2A (M1792 to L1905 residues) expressed in Escherichia coli BL21 cells assessed as residual binding level at 1 uM measured after 1 hr by quantitative PCR based BROMOscan assay relative to control. In short, it runs like this:
(§2)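 A BROMOScan competition-binding panel of 32 bromodomains was run at a single 1 μM compound concentration. Results are primary-screen 'Percent Control', where lower values indicate stronger binding.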

Data set [6] concerns the target ATPase family AAA domain-containing protein 2B (Homo sapiens) (UniProt Q9ULI0). The data set can be described thus: Binding affinity to human partial length ATAD2B (Q955 to R1082 residues) expressed in Escherichia coli BL21 cells assessed as residual binding level at 1 uM measured after 1 hr by quantitative PCR based BROMOscan assay relative to control. In a few lines:
as §2

Data set [7] addresses Bromodomain-containing protein 2 (Homo sapiens) (UniProt P25440). The data set can be described thus: Inhibition of BRD2 bromodomain 1 (unknown origin).
Data set [8] deals with Bromodomain-containing protein 4 (Homo sapiens, UniProt O60885). The data set can be described thus: Inhibition of BRD4 bromodomain 1 (unknown origin). In a few lines: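 BRD4 BD1 (His6-tagged, E. coli BL21(DE3)-expressed, Ni-NTA purified) at 10 nM with 5 nM FITC-labelled (+)-JQ1 tracer; 50 mM HEPES pH 7.4, 150 mM NaCl, 0.5 mM CHAPS, DMSO 2‰ final; graded inhibitor; 4 h dark equilibration at room temperature; fluorescence anisotropy read (ex 485/em 530 nm). IC50 from two independent experiments in duplicate, mean ± SEM.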

For data set [9], the target named is Histone acetyltransferase p300 (Homo sapiens) (UniProt Q09472). The data set can be described thus: Inhibition of EP300 (unknown origin) at 1 uM. In short, it runs like this: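 Bromodomain binding panel (32 bromodomains) screened at 1 μM; primary binding read-out reported as percent of control, lower values meaning stronger binding.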
The species named for data set [10] is Homo sapiens. The data set can be described thus: Antiproliferative activity against human TY82 cells after 72 hrs by CCK8 or SRB assay. In kind it is functional, cell-based.
Data set [11] concerns KG-1. Nature of the data set: Antiproliferative activity against human KG1 cells after 72 hrs by CCK8 or SRB assay. In kind it is functional, cell-based. (In general: Formazan colour is commonly taken as a measure of viable cells.)
Data set [12] deals with HT-29. Nature of the data set: Antiproliferative activity against human HT-29 cells after 72 hrs by CCK8 or SRB assay. It counts as functional, cell-based.
In data set [13] the test system is MV4-11. Nature of the data set: Induction of apoptosis in human MV4-11 cells after 24 hrs by Annexin V staining based assay. It counts as functional, cell-based.
Data set [14] concerns MV4-11. The data set can be described thus: Induction of apoptosis in human MV4-11 cells assessed as increase in cleaved caspase-8 level after 24 hrs by Western blot analysis. In kind it is functional, cell-based. In short, it runs like this:
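MV4-11 cells exposed to test agent at the indicated doses for 24 h. Lysates immunoblotted for full-length and cleaved caspase-3, -7, -8 and -9, with GAPDH as the loading reference.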

Data set [15] can be described thus: Tmax in rat brain at 50 mg/kg, po. It counts as ADME, organism-based. In a few lines: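 Rats dosed orally at 50 mg/kg in 1% DMSO/0.5% HPMC; drug measured in plasma and brain.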
Data set [16] is described as follows: Half life in ICR mouse brain at 50 mg/kg, po administered via gavage measured after 0.25 to 24 hrs by UPLC/MS analysis. It counts as ADME, organism-based. In a few lines: as §1
A short description of data set [17]: Half life in rat plasma at 3 mg/kg, iv. It counts as ADME, organism-based.
The subject of data set [18] is MV4-11. The data set can be described thus: Antitumor activity against human MV4-11 cells xenografted in Balb/c nude mouse assessed as tumor growth inhibition at 50 mg/kg, po administered once daily and measured twice a week by caliper method relative to control. In kind it is functional. Conditions: MV4-11, po, read-out: TGI. For orientation: A xenograft is tissue or cells of one species grown in another, often human tumour cells in immunodeficient mice.

Active and inactive are the calls of the source.

Usually AUC(0-t) stands for exposure summed from dosing to a finite time, without extrapolation to infinity. A high value points to more exposure. By Tmax is commonly meant the time from dosing to the highest level. What is called half-life is the time needed for the level to fall by half in the phase considered. High values mean slow loss, low ones fast loss.

Chain of Bromodomain adjacent to zinc finger domain protein 2A (Homo sapiens) (Q9UIF9 whole entry, the tested form may be a part): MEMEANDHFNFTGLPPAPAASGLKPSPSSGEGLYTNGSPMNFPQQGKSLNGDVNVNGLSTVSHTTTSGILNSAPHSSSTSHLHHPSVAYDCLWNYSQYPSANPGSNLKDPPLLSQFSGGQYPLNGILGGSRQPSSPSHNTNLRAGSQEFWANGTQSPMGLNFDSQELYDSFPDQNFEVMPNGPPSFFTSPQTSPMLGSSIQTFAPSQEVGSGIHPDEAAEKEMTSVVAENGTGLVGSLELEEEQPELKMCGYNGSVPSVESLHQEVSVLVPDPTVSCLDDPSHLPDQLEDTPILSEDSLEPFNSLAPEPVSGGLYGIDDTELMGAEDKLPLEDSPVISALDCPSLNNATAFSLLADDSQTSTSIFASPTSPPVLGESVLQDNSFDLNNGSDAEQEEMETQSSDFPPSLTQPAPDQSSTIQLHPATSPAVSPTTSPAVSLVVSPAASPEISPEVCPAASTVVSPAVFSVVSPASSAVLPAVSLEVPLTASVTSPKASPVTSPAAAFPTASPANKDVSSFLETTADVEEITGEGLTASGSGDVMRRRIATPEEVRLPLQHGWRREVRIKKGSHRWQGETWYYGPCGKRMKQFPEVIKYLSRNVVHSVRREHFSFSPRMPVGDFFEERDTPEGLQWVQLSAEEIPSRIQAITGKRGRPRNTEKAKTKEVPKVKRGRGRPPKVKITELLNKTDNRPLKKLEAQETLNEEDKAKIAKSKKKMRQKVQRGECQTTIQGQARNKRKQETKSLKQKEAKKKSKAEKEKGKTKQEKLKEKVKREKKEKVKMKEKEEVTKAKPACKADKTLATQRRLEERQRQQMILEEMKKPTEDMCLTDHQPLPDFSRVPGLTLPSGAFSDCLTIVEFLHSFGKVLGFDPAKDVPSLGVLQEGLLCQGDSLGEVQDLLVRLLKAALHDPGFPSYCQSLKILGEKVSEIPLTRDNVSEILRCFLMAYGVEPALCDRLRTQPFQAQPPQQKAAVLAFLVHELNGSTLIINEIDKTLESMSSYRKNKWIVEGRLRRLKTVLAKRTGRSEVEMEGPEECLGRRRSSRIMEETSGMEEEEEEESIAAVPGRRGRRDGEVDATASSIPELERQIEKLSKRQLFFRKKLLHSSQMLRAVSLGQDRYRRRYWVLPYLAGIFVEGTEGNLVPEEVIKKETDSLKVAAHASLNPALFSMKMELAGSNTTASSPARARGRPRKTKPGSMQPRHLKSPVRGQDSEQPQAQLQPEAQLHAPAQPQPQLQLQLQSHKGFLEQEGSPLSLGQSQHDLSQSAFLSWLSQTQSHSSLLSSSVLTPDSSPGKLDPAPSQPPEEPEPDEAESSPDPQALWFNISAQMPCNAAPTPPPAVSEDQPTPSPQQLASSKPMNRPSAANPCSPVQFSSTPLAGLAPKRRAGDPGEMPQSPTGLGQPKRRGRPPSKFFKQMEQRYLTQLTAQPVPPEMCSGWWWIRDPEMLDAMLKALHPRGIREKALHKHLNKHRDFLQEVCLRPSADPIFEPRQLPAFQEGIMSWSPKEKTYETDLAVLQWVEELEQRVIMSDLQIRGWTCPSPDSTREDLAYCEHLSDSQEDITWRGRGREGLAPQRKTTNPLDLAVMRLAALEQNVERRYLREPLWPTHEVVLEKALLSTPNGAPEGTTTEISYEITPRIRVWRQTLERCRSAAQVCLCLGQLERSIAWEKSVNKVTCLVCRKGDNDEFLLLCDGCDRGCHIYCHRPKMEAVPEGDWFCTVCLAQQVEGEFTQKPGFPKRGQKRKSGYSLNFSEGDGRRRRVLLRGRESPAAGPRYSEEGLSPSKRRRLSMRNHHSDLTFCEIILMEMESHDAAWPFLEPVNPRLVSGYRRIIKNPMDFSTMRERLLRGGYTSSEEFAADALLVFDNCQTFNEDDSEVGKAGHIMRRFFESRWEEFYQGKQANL
Chain of ATPase family AAA domain-containing protein 2B (Homo sapiens) (Q9ULI0 whole entry, the tested form may be a part): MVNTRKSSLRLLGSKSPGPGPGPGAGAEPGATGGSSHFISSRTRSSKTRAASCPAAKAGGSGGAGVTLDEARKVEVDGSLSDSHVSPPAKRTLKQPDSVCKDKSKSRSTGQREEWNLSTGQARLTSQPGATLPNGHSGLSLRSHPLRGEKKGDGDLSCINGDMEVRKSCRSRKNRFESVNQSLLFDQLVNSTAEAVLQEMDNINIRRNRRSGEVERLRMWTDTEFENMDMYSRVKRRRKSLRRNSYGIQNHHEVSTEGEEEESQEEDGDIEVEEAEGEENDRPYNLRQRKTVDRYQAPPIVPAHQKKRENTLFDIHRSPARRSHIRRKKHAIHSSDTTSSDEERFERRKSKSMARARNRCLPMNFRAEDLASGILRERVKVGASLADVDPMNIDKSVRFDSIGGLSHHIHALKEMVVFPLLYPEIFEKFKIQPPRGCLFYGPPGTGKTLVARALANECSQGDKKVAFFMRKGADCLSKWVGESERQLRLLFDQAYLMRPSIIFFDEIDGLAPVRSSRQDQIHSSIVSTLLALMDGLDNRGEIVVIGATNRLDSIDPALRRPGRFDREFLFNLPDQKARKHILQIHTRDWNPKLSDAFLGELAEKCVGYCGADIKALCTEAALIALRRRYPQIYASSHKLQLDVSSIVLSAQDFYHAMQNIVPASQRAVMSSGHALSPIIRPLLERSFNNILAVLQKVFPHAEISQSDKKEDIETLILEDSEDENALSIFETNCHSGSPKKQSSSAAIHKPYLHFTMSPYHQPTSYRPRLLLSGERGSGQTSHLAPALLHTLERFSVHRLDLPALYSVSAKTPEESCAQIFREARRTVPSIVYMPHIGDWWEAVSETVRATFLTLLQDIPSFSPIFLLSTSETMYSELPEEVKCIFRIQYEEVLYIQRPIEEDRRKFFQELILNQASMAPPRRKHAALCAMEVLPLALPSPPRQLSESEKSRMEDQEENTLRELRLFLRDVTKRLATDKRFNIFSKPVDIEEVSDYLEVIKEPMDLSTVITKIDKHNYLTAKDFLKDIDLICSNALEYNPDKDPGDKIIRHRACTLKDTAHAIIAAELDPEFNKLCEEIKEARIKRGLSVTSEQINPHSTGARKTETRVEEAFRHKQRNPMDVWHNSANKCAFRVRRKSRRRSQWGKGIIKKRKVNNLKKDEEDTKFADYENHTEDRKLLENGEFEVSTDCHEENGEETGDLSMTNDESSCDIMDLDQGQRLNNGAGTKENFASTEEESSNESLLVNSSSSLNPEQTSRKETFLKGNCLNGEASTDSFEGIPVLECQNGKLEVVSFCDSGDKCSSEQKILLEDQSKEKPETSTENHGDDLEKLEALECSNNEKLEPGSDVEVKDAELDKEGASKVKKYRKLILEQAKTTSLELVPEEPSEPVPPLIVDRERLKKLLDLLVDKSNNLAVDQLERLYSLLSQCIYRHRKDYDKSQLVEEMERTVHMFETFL
Chain of SWI/SNF-related matrix-associated actin-dependent regulator of chromatin subfamily A member 2 (Homo sapiens) (P51531 whole entry, the tested form may be a part): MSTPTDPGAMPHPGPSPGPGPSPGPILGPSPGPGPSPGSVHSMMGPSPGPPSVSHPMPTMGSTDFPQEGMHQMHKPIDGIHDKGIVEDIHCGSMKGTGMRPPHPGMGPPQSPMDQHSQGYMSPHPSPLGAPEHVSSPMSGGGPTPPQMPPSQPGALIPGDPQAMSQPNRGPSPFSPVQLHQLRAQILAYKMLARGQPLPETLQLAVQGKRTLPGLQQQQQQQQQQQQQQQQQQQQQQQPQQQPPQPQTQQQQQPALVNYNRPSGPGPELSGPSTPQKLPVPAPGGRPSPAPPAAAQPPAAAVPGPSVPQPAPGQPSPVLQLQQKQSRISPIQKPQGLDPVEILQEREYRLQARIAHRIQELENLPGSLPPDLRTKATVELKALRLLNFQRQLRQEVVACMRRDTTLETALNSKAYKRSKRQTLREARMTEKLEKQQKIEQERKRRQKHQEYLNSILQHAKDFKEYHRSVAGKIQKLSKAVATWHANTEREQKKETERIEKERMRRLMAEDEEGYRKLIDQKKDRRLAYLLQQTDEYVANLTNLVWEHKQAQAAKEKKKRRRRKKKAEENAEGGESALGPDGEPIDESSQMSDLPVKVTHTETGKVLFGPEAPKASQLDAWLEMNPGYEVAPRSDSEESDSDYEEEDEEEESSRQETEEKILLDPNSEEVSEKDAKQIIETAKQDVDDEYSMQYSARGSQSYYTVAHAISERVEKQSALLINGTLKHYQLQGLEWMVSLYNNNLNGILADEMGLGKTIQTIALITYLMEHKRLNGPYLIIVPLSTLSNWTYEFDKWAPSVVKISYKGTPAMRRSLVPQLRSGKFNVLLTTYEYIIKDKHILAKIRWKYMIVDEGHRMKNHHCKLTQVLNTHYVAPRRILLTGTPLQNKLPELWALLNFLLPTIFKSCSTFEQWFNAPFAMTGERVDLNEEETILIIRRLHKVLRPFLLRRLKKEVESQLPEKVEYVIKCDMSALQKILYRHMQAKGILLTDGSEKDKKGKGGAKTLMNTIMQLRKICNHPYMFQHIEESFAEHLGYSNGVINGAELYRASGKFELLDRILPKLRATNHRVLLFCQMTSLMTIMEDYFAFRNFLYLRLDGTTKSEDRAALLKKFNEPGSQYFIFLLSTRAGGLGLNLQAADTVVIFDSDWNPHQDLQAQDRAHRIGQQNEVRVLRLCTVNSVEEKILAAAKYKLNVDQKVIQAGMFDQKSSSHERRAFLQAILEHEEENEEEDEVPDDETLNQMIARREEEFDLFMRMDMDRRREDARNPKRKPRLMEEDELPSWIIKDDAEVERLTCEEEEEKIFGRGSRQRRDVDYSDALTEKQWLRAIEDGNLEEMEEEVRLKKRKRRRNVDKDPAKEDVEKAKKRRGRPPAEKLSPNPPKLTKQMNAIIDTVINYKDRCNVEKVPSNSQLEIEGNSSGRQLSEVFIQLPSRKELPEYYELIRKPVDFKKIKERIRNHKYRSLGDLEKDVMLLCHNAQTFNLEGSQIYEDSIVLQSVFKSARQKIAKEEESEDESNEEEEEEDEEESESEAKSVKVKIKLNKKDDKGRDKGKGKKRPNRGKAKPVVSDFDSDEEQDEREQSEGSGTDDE

The compound `Cc1ccc(-n2nc(C(=O)N3C[C@@H](C)N[C@@H](C)C3)nc2-c2ccc3c(c2)N(C2CCCC2)[C@H](C)C(=O)N3C)cc1` displayed an AUC(0-t) in data set [1] of 16700 ng·h/mL. The Activity in data set [2] is 70 to 100%; in data set [5], 70 to 100%; in [6], 70 to 100%; in data set [13], “Dose-dependent effect”; in data set [14], “Dose-dependent effect”. Besides, the Tmax in data set [3] came to 1.1 h; in [15], 0.9 h. Also, the half-life in data set [4] is 2.1 h; in data set [16], 3 h; in data set [17], 1.8 h. Besides, in data set [7], the “inhibition activity call (active/inactive)” value is “Active”. For the same compound, the inhibition result in data set [8] is “Active”. Also, in data set [9], the inhibition result was “inactive”. The result in data set [10], in data set [11] and in [12] was Active. The inhibition in vivo at 50 mg/kg in data set [18] worked out at 95.6%.
